Data set [1] relates to Rattus norvegicus. Put plainly: Antihypertensive activity in SHR rat assessed as mean arterial pressure at 5 to 10 mg/kg, po. The class given is functional, organism-based. As to conditions: Artery. The essentials: (§1)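 SHR (250-300 g) or renal hypertensive rats (SD rats, 250-350 g, left renal artery fully ligated under sodium pentobarbital 40 mg/kg; SBP above 160 mmHg selected), 10 per group. Dosed orally at 5 or 10 mg/kg as a suspension in 0.5% sodium carboxymethyl cellulose; vehicle-only negative control. Rats under pentobarbital (40 mg/kg ip) with right carotid cannulated to a pressure transducer; MAP recorded continuously for over 10 h and again at 24 h.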

Data set [2] has as its system Rattus norvegicus. In words: Cardiotoxicity in SHR rat assessed as effect on heart rate at 10 mg/kg, po. In kind it is toxicity, organism-based. Also on record: dose 10 mg/kg, route oral. As to conditions: in vivo. Summed up: (§2)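 Heart rate taken in SHR (250-300 g, 10 per group) given 5 or 10 mg/kg orally as a suspension in 0.5% sodium carboxymethyl cellulose, alongside a vehicle control. Monitored under sodium pentobarbital anesthesia (40 mg/kg ip) through a carotid arterial catheter and pressure transducer, continuously for over 10 h and again at 24 h.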

For data set [3], the system named is Rattus norvegicus. Put plainly: Cardiotoxicity in SHR rat assessed as effect on heart rate at 5 mg/kg, po. In kind it is toxicity, organism-based. On the set-up: dose 5 mg/kg, route oral. As to conditions: in vivo. The essentials: as §2
For data set [4], the species on record is Rattus norvegicus. In words: (§3) Displacement of [125I]Angiotensin-2 from angiotensin AT1 receptor in Sprague-Dawley rat VSMC after 60 mins by gamma counting. Summed up: (§4)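 VSMCs from SD rat thoracic aorta, grown as explants in DMEM with 15% FBS; passages 3–7 used. Cells incubated with 0.1 nM [125I]Ang II and compound (1 × 10^-6 to 1 × 10^-12 M final) for 60 min at 37 °C. Nonspecific binding set with 1 µM Ang II. After PBS washes, cells lysed in 0.1 M NaOH and counted by gamma counter. IC50 obtained by regression of displacement curves; Ki = IC50/(1+[L]/Kd).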

Data set [5] can be described thus: as §3. The essentials:
as §4

For data set [6], the system named is Rattus norvegicus. Put plainly: Antihypertensive activity in SHR rat assessed as decrease in mean arterial pressure at 10 mg/kg, po. The class given is functional, Artery. Summed up:
as §1

Data set [7] has as its system Rattus norvegicus. Put plainly: Antihypertensive activity in SHR rat assessed as decrease in mean arterial pressure at 10 mg/kg, po measured for 9 hrs after dosing. In kind it is functional, organism-based. Also on record: dose 10 mg/kg. As to conditions: Artery. Summed up: as §1
For data set [8], the system named is Rattus norvegicus. In words: Antihypertensive activity in Sprague-Dawley rat renal hypertensive model assessed as decrease in mean arterial pressure at 10 mg/kg, po. In kind it is functional, organism-based. On the set-up: dose 10 mg/kg. As to conditions: Artery. Summed up: as §1
The test system of data set [9] is LNCaP. In words: Cytotoxicity against human LNCAP cells assessed as cell viability at 10 uM after 24 to 96 hrs by MTT assay. In kind it is cell-based. Summed up:
(§5)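 LNCaP cells (1 × 10^5 per well) grown overnight at 37 °C, 5% CO2, then exposed to compound at 10 µM, with or without Ang II (1 × 10^-7 M). Control got medium with 0.05% v/v DMSO. MTT (5 mg/mL stock) added after 24, 48, 72 or 96 h and incubated 4 h at 37 °C; formazan dissolved in DMSO and read at 570 nm.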

For data set [10], the system named is Rattus norvegicus. Put plainly: Antihypertensive activity in SHR rat assessed as decrease in mean arterial pressure at 5 to 10 mg/kg, po after 3 to 5 hrs. As to conditions: Artery. The class given is functional, organism-based. Summed up:
as §1

Data set [11] relates to Rattus norvegicus. In words: Antihypertensive activity in Sprague-Dawley rat renal hypertensive model assessed as decrease in mean arterial pressure at 5 mg/kg, po. The class given is functional, organism-based. On the set-up: dose 5 mg/kg. The note with it: Artery. The essentials:
as §1

Data set [12] has as its system LNCaP. Put plainly: Antiproliferative activity against human LNCAP cells assessed as reduction in Ang-2-induced increase in cell viability at 10 uM after 24 to 96 hrs by MTT assay. In kind it is functional, cell-based. The essentials: as §5
Data set [13] relates to LNCaP. Put plainly: Antitumor activity against human LNCAP cells xenografted in athymic nude mouse assessed as relative tumor volume at 5 mg/kg/day dosed on day 8 measured at 4 weeks post implantation by caliper measurement (reference value: 28.34 +/-2.05). In kind it is functional.
Data set [14] relates to Rattus norvegicus. Put plainly: Antihypertensive activity in SHR rat assessed as decrease in mean arterial pressure at 10 mg/kg, po after 24 hrs. The class given is functional, organism-based. Also on record: dose 10 mg/kg. The note with it: Artery. Summed up: as §1
The test system of data set [15] is Rattus norvegicus. In words: Antihypertensive activity in SHR rat assessed as decrease in mean arterial pressure at 5 mg/kg, po. The class given is functional, Artery. Summed up: as §1
The test system of data set [16] is LNCaP. Put plainly: Antitumor activity against human LNCAP cells xenografted in athymic nude mouse assessed as relative tumor volume at 10 mg/kg/day dosed on day 8 measured at 4 weeks post implantation by caliper measurement (reference value: 28.34 +/-2.05). The class given is functional.
For data set [17], the system named is Rattus norvegicus. In words: Antihypertensive activity in SHR rat assessed as decrease in mean arterial pressure at 5 mg/kg, po after 3 hrs. The class given is functional, Artery. The essentials: as §1
Data set [18] concerns Rattus norvegicus. In words: Antihypertensive activity in SHR rat assessed as decrease in mean arterial pressure at 5 to 10 mg/kg, po measured for 8 hrs after dosing. As to conditions: Artery. In kind it is functional, organism-based. The essentials:
as §1

In data set [19] the test system is Rattus norvegicus. Put plainly: Antihypertensive activity in SHR rat assessed as decrease in mean arterial pressure at 10 mg/kg, po after 3 hrs. In kind it is functional, Artery. Summed up: as §1
Data set [20] relates to Rattus norvegicus. Put plainly: Antihypertensive activity in SHR rat assessed as decrease in mean arterial pressure at 10 mg/kg, po measured for 7 hrs after dosing. In kind it is functional, organism-based. As to conditions: Artery. Also on record: dose 10 mg/kg. Summed up: as §1

These results are taken from ChEMBL document CHEMBL2203191, “Synthesis and biological evaluation of new fluorine substituted derivatives as angiotensin II receptor antagonists with anti-hypertension and anti-tumor effects” (Bioorg Med Chem, 2012).

Activity calls are given as the source filed them. The rule behind the calls is not given here.

On to `CCCCc1nc(Cl)c(C(=O)O)n1Cc1ccc(-c2cc(F)c(F)cc2C(=O)O)cc1`, for which the outcome with Rattus norvegicus [1] was inactive. The Activity entry in the data set with Rattus norvegicus [2] and in the data set with Rattus norvegicus [3] was “Non-toxic” in each case. Moreover, in the data set filed under Rattus norvegicus [4], the inhibition result was “Dose-dependent effect”. This compound showed an IC50 in [5] of 13.5 nM. In data set [5], this compound returned a Ki of 9.11 nM.
For `CCCCc1nc(Cl)c(C(=O)O)n1Cc1ccc(-c2ccc(F)cc2C(=O)O)cc1`, the outcome in the data set on Rattus norvegicus [1] was inactive. Further, the Activity result with Rattus norvegicus [2] and in the data set with Rattus norvegicus [3] was “Non-toxic” throughout. For the same compound, the inhibition result in the data set filed under Rattus norvegicus [4] is “Dose-dependent effect”. The IC50 in [5] was found to be 26.1 nM. The same compound showed an inhibitory constant (Ki) in data set [5] of 17.6 nM.
As for `CCCCC(=O)N(Cc1ccc(-c2ccccc2-c2nnn[nH]2)cc1)[C@H](C(=O)O)C(C)C` [VALSARTAN], the values for the Activity with Rattus norvegicus [6] and with Rattus norvegicus [2] were 28 mmHg and “Non-toxic”, respectively. In addition, the outcome with Rattus norvegicus [7] and with Rattus norvegicus [8] was Active. Further, the inhibition result in the data set filed under Rattus norvegicus [4] is “Dose-dependent effect”. In [5], this compound came in with a concentration for half-maximal inhibition (IC50) of 2.64 nM. In addition, the affinity in data set [5], expressed as Ki, was 2.08 nM.
Consider `CCCCC1=NC2(CCCC2)C(=O)N1Cc1ccc(-c2ccccc2-c2nnn[nH]2)cc1` [IRBESARTAN], for which the inhibition entry in the data set listed under Rattus norvegicus [4] is “Dose-dependent effect”. In data set [5], this compound returned an IC50 of 3.11 nM and an inhibitory constant (Ki) of 2.75 nM.
Turning to `CCCCc1nc(Cl)c(CO)n1Cc1ccc(-c2ccccc2-c2nn[nH]n2)cc1` [LOSARTAN], the Activity entry in the data set with LNCaP [9] and in the data set with Rattus norvegicus [2] was “Non-toxic” in each case.
Take `CCCC(=O)N(Cc1ccc(-c2ccc(F)cc2C(=O)O)cc1)[C@H](C(=O)O)C(C)C`: the result in the data set on Rattus norvegicus [10], with Rattus norvegicus [11], in the data set with LNCaP [12], in the data set with Rattus norvegicus [14] and with Rattus norvegicus [8] was Active. Also, the Activity in the data set with Rattus norvegicus [6] is 42 mmHg; in the data set with LNCaP [9], “Non-toxic”; in the data set with Rattus norvegicus [2] it was “Non-toxic”; with Rattus norvegicus [15], 27 mmHg; in the data set with Rattus norvegicus [3], “Non-toxic”. Also, the values for the Ratio in the data set with LNCaP [13] and with LNCaP [16] were 17.44 and 12.39, respectively. The inhibition entry in the data set filed under Rattus norvegicus [4] is “Dose-dependent effect”. Besides, in [5], the IC50 worked out at 0.584 nM. The compound also displayed a Ki in data set [5] of 0.42 nM.
In the case of `CCCCC1=NC2(CCCC2)C(=O)N1Cc1ccc(-c2ccc(F)cc2C(=O)O)cc1`, the result in the data set with Rattus norvegicus [1] was inactive. Moreover, the Activity result in the data set on Rattus norvegicus [2] and with Rattus norvegicus [3] was “Non-toxic” throughout. Moreover, the inhibition entry in the data set filed under Rattus norvegicus [4] is “Dose-dependent effect”. Also, the IC50 in [5] amounted to 9.98 nM. This compound also came in with a Ki in data set [5] of 6.75 nM.
As to `CCCCc1nc(Cl)c(C(=O)O)n1Cc1ccc(-c2cc(F)ccc2C(=O)O)cc1`, the Activity in the data set on Rattus norvegicus [17] is 23 mmHg; in the data set on Rattus norvegicus [2], “Non-toxic”; with Rattus norvegicus [19] it was 32 mmHg; with Rattus norvegicus [3] it was “Non-toxic”. Further, the outcome in the data set on Rattus norvegicus [18] and in the data set with Rattus norvegicus [8] was Active. Besides, the inhibition result in the data set filed under Rattus norvegicus [4] was “Dose-dependent effect”. The IC50 in data set [5] is 13.6 nM. For the same compound, in [5], the inhibition constant Ki was determined as 9.17 nM.
`CCCCc1nc(Cl)c(CO)n1Cc1ccc(-c2ccccc2-c2nnn[nH]2)cc1` [LOSARTAN]: the result with Rattus norvegicus [20], with LNCaP [12] and with Rattus norvegicus [8] was Active. Also, in the data set with Rattus norvegicus [6], the Activity was determined as 27 mmHg. Moreover, the Ratio with LNCaP [13] is recorded as 21.44; with LNCaP [16] it was 15.75. The inhibition result in the data set filed under Rattus norvegicus [4] is “Dose-dependent effect”. Also, in [5], the half-maximal inhibitory concentration (IC50) was found to be 1.64 nM. For the same compound, the Ki in [5] worked out at 1.41 nM.
For `CCCCc1nc(Cl)c(CO)n1Cc1ccc(-c2ccc(F)cc2C(=O)O)cc1`, the Activity in the data set on Rattus norvegicus [6] was 25 mmHg; in the data set with Rattus norvegicus [2], “Non-toxic”; with Rattus norvegicus [15] it was 18 mmHg; in the data set with Rattus norvegicus [3], “Non-toxic”. The result in the data set with Rattus norvegicus [18] and with Rattus norvegicus [8] was Active. In the data set filed under Rattus norvegicus [4], the inhibition entry was “Dose-dependent effect”. Besides, the IC50 in data set [5] was 4.11 nM. In data set [5], the inhibition constant (Ki) worked out at 3.78 nM.
